Only some compounds are listed: those with a hit (about 2.9% of all), similar ones and a draw of the others.
SENP6 inh – SENP6 protease inhibitors, primary screen, biochemical, luminescence, uHTS; Sentrin-specific protease 6 (Homo sapiens), Q9GZR1; Recombinant SENP6 catalytic domain, aminoluciferin luminescence; AID 2599, 2010; hit rate 1.8% among 330,000; inhibition, % at 10 µM;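 active = inhibition above about 50% at the single tested dose, limit read from the data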;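 also: plate controls were DMSO wells with enzyme for no effect and DMSO wells lacking enzyme for full effect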
Target sequence (Q9GZR1 628-1112 limits assumed): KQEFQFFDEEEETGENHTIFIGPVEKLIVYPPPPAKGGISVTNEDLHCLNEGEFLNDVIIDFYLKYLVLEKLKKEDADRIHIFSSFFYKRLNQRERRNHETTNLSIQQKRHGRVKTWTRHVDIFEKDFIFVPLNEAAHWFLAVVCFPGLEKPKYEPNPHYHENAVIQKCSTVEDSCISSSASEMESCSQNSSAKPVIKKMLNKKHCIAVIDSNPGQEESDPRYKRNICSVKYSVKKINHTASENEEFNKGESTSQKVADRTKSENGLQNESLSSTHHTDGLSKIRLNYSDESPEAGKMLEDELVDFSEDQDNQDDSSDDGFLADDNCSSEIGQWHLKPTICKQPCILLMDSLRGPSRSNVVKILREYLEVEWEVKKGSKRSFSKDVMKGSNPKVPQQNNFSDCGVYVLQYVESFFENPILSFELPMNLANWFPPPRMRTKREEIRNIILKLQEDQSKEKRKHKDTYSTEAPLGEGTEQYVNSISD
SENP8 block-1 – human SENP8 protease inhibitors, primary screen, biochemical, fluorescence, Nedd8 protein substrate, uHTS; hit rate 0.64% among 360,000; Sentrin-specific protease 8 (Homo sapiens), Q96LD8; inhibition, % at 20 µM; recombinant SENP8; in the data active = inhibition mostly above about 40%, no sharp cut-off; inactive = mostly below about 27%
Apaf-1 inh – inhibitors of human Apaf-1 apoptosome, primary screen, biochemical, DEVD-Rh110 fluorescence, uHTS; hit rate 0.71% among 330,000; AID 489030, 2010; reconstituted apoptosome caspase-3 activity; Apoptotic protease-activating factor 1 (Homo sapiens), O14727; inhibition, % at 20 µM; active = inhibition of at least 40% at 20 µM;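 also: plate controls were DMSO wells for no effect and DEVD-CHO caspase inhibitor wells for full effect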
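Material: reconstituted apoptosome with Apaf-1, cytochrome c, caspase-9, procaspase-3, dATP; medium: pH 7.5 Hepes buffer with CHAPS, BSA, DTT; also added: cytochrome c and DEVD-Rh110 substrate; timing: 30 min plus 50 min, RT; signal: Rh110 fluorescence intensity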
SENP7 block – SENP7 protease inhibitors, primary screen, biochemical, luminescence, uHTS; Sentrin-specific protease 7 (Homo sapiens), Q9BQF6; recombinant SENP7, Z-RLRGG-aminoluciferin luminescence, 40 min; inhibition, % at 5 µM; hit rate 1.5% among 330,000; AID 434973, 2010;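 active = inhibition above about 50% at the single test dose, limit read from the data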;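 also: plate controls were DMSO with enzyme for no effect and no enzyme buffer wells for full effect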
SENP1 FRET inh – human SENP1 catalytic domain inhibitors, primary screen, biochemical, FRET, uHTS; hit rate 0.21% among 360,000; recombinant SENP1 catalytic domain, CyPet-SUMO1-YPet FRET cleavage; inhibition, % at 10 µM; AID 624204, 2012; Sentrin-specific protease 1 (Homo sapiens), Q9P0U3;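 active = inhibition at least 30% at 10 µM, raw YFP signal under a set limit, fluorescence ratio 0.5 to 1.5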;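 also: 0% = enzyme with DMSO and 100% = no enzyme wells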
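Test system: recombinant human SENP1 catalytic domain, His6-tagged / Medium: pH 8 Tris buffer with EDTA, NaCl, BME, BSA, NP40, catalase / Also added: SUMO1 FRET substrate flanked by Cypet and Ypet, 25 nM / Times: 50 min reaction at room temperature / Signal: FRET, CFP and YFP emission / Control set: no-enzyme low control and enzyme-plus-DMSO high control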
SENP8 block-2 – SENP8 protease inhibitors, primary screen, biochemical, luminescence; purified SENP8, Z-RLRGG-aminoluciferin cleavage; inhibition, % at 10 µM; hit rate 1.2% among 330,000; AID 2540, 2010; in the data active = inhibition above about 50%
SENP8 confirm – SENP8 protease inhibitors, retest, confirmation, biochemical, luminescence, single concentration. Recombinant SENP8, Z-RLRGG-aminoluciferin luminescence, 60 min. hit rate 40% among 6,200. inhibition, % at 12.5 µM. shares compounds with SENP7 block. AID 488912, 2010;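 active = mean inhibition across replicates above about 50%, limit read from the data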
SENP6 confirm – SENP6 protease inhibitors, confirmation, biochemical, luminescence, single concentration; inhibition, % at 12.5 µM; hit rate 58% among 6,200; recombinant SENP6, Z-RLRGG-aminoluciferin luminescence; shares compounds with SENP7 block
SENP7 conf – SENP7 protease inhibitors, retest, confirmation, biochemical, luminescence, single concentration; shares compounds with SENP7 block; recombinant SENP7, Z-RLRGG-aminoluciferin luminescence, 40 min; inhibition, % at 12.5 µM; hit rate 69% among 6,200; AID 488917, 2010
Casp3 select – caspase-3 protease inhibitors, confirmation, selectivity assay for SENP inhibitor project, biochemical, single concentration. shares compounds with SENP7 block. hit rate 60% among 6,200. inhibition, % at 12.5 µM. AID 488918, 2010. purified caspase-3, Z-DEVD-aminoluciferin luminescence, 60 min;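 active = mean inhibition above about 50%, limit read from the data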;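 also: plate controls were enzyme with DMSO for no effect and wells without caspase-3 for full effect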
Luc interf – luminescence interference (SENP counter-screen) | shares compounds with SENP7 block | Pre-incubated SENP8/Z-RLRGG-aminoluciferin, luciferase luminescence interference | inhibition, % at 12.5 µM | hit rate 39% among 6,200;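 active = mean inhibition above about 50% when retested at one dose, limit read from the data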;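 also: plate controls were DMSO wells with completed reaction for no effect and substrate without enzyme for full effect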
* = called active by the depositor; i = inactive; / = no result shown.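 The calls were made as follows, unless noted: active = mean inhibition above about 50% in the one-dose retest (limit read from the data); inactive = the rest.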

SMILES	SENP6 inh	SENP8 block-1	Apaf-1 inh	SENP7 block	SENP1 FRET inh	SENP8 block-2	SENP8 confirm	SENP6 confirm	SENP7 conf	Casp3 select	Luc interf
c1ccc(-c2ccc(-c3cn4c(n3)CCC4)cc2)cc1	87*	-444	11	73*	1	69*	80*	80*	95*	66*	60*
O=C(N=Nc1c(O)[nH]c2ccccc12)c1ccco1	60*	20	6	62*	2	24	49	46	83*	80*	33
COc1cc(N/N=C/c2ccc(N(C)C)cc2)ncn1	96*	-389	0	97*	-10	93*	70*	81*	94*	78*	23
O=[N+]([O-])c1ccc(/C=N/n2cnc3ccccc32)s1	73*	36	13	34	-10	2	15	25	16	2	0
O=C(Nc1cccc(Cl)c1)c1cc(-c2ccco2)on1	83*	-5	13	87*	-2	78*	36	81*	97*	77*	42
CSc1ccccc1NC(=O)Nc1cccc(Cl)c1	83*	3	1	80*	2	67*	83*	80*	95*	53*	73*
O=C(CNC(=O)OCc1ccccc1)Nc1ccc(F)cc1	-12	13	7	-9	3	-7	/	/	/	/	/
O=C(Nc1nnc(C(F)(F)F)s1)c1cccnc1	55*	-4	8	48	7	20	54*	54*	88*	85*	66*
COc1ccc(-c2cc(-c3ccccc3)n[nH]2)c(O)c1	68*	-3	10	65*	2	66*	74*	72*	90*	28	72*
Oc1ccccc1-c1cc(-c2ccccc2)n[nH]1	95*	18	6	94*	4	93*	95*	96*	101*	74*	89*
O=C(Nc1ccccc1)Nc1ccc(F)cc1F	67*	29	-2	70*	1	44	59*	56*	82*	67*	45
CN1C(=O)c2cccc3c(S(N)(=O)=O)ccc1c23	9	-492	-14	0	-24	-8	/	/	/	/	/
COc1ccc(Cl)cc1S(=O)(=O)Nc1ncn[nH]1	-15	6	5	0	2	-9	/	/	/	/	/
CCN(CC)S(=O)(=O)c1ccc(NC(=O)c2ccccn2)cc1	64*	12	1	59*	1	39	49	48	81*	68*	57*
Cc1ccc2nc(C3CCCCC3)c(Cc3ccsc3)n2c1	/	-373	/	/	-1	/	/	/	/	/	/
O=C(Nc1ccc2c(c1)OCCO2)c1cc2sccc2n1Cc1ccccc1	-6	-33	-1	-1	-5	-8	/	/	/	/	/
COc1ccc(-c2cc(C(=O)O)c(C)o2)cc1OC	87*	6	7	82*	2	73*	85*	84*	97*	90*	85*
CC(C)C[C@H](NC(=O)N1CC(=O)Nc2ccccc21)C(=O)N[C@@H](Cc1c[nH]c2ccccc12)C(=O)O	-4	39	-7	2	3	3	/	/	/	/	/
CCc1nc2c(OCc3ccccc3C)cccn2c1N(C)C(=O)c1ccc(C)cc1	/	23	/	/	0	/	/	/	/	/	/
COc1ccc(C(=O)CC(=O)c2ccccc2)cc1	77*	-12	-9	74*	1	67*	70*	70*	92*	55*	59*
Cn1cccc1C(=O)C(=O)Nc1cc(Cl)cc(Cl)c1	73*	24	-4	94*	1	67*	35	53*	88*	58*	-1
O=C(CCCOc1ccc(Cl)cc1Cl)Nc1ccccc1C(=O)O	86*	-3	5	0	1	71*	83*	82*	90*	64*	82*
COc1ccc(C(CCN2CCCC2)c2c(OC)cc(OC)c3c(-c4ccccc4)cc(=O)oc23)cc1 (centres undefined)	-8	-174	26	9	-2	-11	/	/	/	/	/
CSc1nnc2c(n1)[nH]c1c(C)cccc12	-8	5	6	18	-2	1	/	/	/	/	/
Oc1ccc(N=Nc2c(O)ccc3ccccc23)cc1	69*	9	18	-5	10	64*	67*	68*	72*	12	18
SMILES	SENP6 inh	SENP8 block-1	Apaf-1 inh	SENP7 block	SENP1 FRET inh	SENP8 block-2	SENP8 confirm	SENP6 confirm	SENP7 conf	Casp3 select	Luc interf
O=C(O)c1ccccc1CSc1nc2ccccc2[nH]1	70*	0	1	47	2	47	72*	70*	87*	88*	76*
OC(c1ccc(Cl)cc1)c1ncc(-c2ccccc2Cl)[nH]1 (centres undefined)	/	13	/	/	3	/	/	/	/	/	/
O=C(Nc1ccc(F)cc1)C(c1cc2ccccc2o1)N1CCN(c2cccc(C(F)(F)F)n2)CC1 (centres undefined)	/	-15	/	/	0	/	/	/	/	/	/
CC(Sc1nnc(C2CC2)n1C1CC1)C(=O)N(C)C1(C#N)CCCCC1 (centres undefined)	-10	2	-2	2	1	-10	/	/	/	/	/
Cc1nn(CC(=O)NCCN2CCOCC2)c(=O)c2cc3sccc3n12	5	7	-10	-4	0	-7	/	/	/	/	/
Cc1ccnc(NC(=O)c2cc3ccccc3oc2=O)c1	72*	9	15	95*	-5	82*	24	30	22	55*	1
Oc1[nH]c2ccccc2c1N=Nc1nncc2ccccc12	72*	-35	3	74*	0	42	49	48	72*	76*	58*

Screening data: PubChem BioAssay, Sanford-Burnham Center for Chemical Genomics
